ChEMBL document CHEMBL3853270, “Influence of Birch Bark Triterpenes on Keratinocytes and Fibroblasts from Diabetic and Nondiabetic Donors” (2016)
Active and inactive are the calls of the source. The rule behind the calls is not given here.

What was measured:
Keratinocyte [1] = assay: Effect on cellular connection related gene expression in non-diabetic young human primary keratinocytes assessed as CLDN4 mRNA levels at 1.96 uM after 6 hrs by qPCR analysis; format: functional
Keratinocyte [2] = assay: Effect on growth factor related gene expression in non-diabetic young human primary keratinocytes assessed as VEGFA mRNA levels at 1.96 uM after 6 hrs by qPCR analysis; format: functional
Procedure, shortened: (§1)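 Primary human keratinocytes (nondiabetic young or adult, diabetic adult donors) were exposed to compound for 6 h, with 0.1% DMSO as solvent control. Total RNA came from 400 000 cells per sample and was assayed on a Fluidigm Biomark high-throughput qPCR chip. Results are fold change vs solvent control, from 2−4 independent experiments on two donors per group, with SD. Groups were compared by one-way ANOVA with Bonferroni post-test.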

Keratinocyte [3] = assay: Effect on growth factor related gene expression in non-diabetic young human primary keratinocytes assessed as GDF15 mRNA levels at 1.96 uM after 6 hrs by qPCR analysis; format: functional; procedure, shortened: as §1
Keratinocyte [4] = assay: Effect on MMP1 mRNA expression levels in non-diabetic young human primary keratinocytes at 1.96 uM after 6 hrs by qPCR analysis; format: functional
Procedure, shortened: (§2)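 Primary keratinocytes from nondiabetic young and adult and diabetic adult donors; 400 000 cells per sample, 6 h exposure at 1.96 or 9.81 μM. RNA extracted and read on a high-throughput qPCR chip. Results are fold change versus 0.1% DMSO solvent control from 5−7 independent experiments over two donors per group, SD, one-way ANOVA with Bonferroni post-test.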

Keratinocyte [5] = assay: Effect on pro-inflammatory related gene expression in non-diabetic adult human primary keratinocytes assessed as TNF mRNA levels at 1.96 uM after 6 hrs by qPCR analysis; format: functional
Keratinocyte [6] = assay: Effect on MMP1 mRNA expression levels in non-diabetic adult human primary keratinocytes at 1.96 uM after 6 hrs by qPCR analysis; format: functional; procedure, shortened: as §2
Keratinocyte [7] = assay: Effect on pro-inflammatory related gene expression in non-diabetic young human primary keratinocytes assessed as IL1R1 mRNA levels at 9.81 uM after 6 hrs by qPCR analysis; format: functional
Keratinocyte [8] = assay: Effect on chemokines related gene expression in non-diabetic young human primary keratinocytes assessed as CXCL10 mRNA levels at 9.81 uM after 6 hrs by qPCR analysis; format: functional; procedure, shortened: as §1
Keratinocyte [9] = assay: Effect on pro-inflammatory related gene expression in non-diabetic adult human primary keratinocytes assessed as IL1R1 mRNA levels at 9.81 uM after 6 hrs by qPCR analysis; format: functional
Keratinocyte [10] = assay: Effect on chemokines related gene expression in non-diabetic adult human primary keratinocytes assessed as IL8 mRNA levels at 9.81 uM after 6 hrs by qPCR analysis; format: functional
Keratinocyte [11] = assay: Effect on pro-inflammatory related gene expression in diabetic adult human primary keratinocytes assessed as IL6 mRNA levels at 9.81 uM after 6 hrs by qPCR analysis; format: functional
Keratinocyte [12] = assay: Effect on growth factor related gene expression in diabetic adult human primary keratinocytes assessed as GDF15 mRNA levels at 9.81 uM after 6 hrs by qPCR analysis; format: functional; procedure, shortened: as §1
Fibroblast [13] = assay: Effect on chemokines related gene expression in non-diabetic adult human primary fibroblasts assessed as IL8 mRNA levels at 1.96 uM after 6 hrs by qPCR analysis; format: functional
Fibroblast [14] = assay: Effect on MMP1 mRNA expression levels in non-diabetic adult human primary fibroblasts at 1.96 uM after 6 hrs by qPCR analysis; format: functional
Procedure, shortened: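 Primary dermal fibroblasts from one nondiabetic young, one nondiabetic adult and one diabetic adult donor; 320 000 cells per sample, 6 h at 1.96 or 9.81 μM. RNA measured on a high-throughput qPCR chip. Fold change versus 0.1% DMSO control, four independent experiments, SD, one-way ANOVA with Bonferroni post-test.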

Fibroblast [15] = assay: Effect on pro-inflammatory related gene expression in diabetic adult human primary fibroblasts assessed as PTGS2 mRNA levels at 1.96 uM after 6 hrs by qPCR analysis; format: functional
Fibroblast [16] = assay: Effect on pro-inflammatory related gene expression in diabetic adult human primary fibroblasts assessed as IL6 mRNA levels at 1.96 uM after 6 hrs by qPCR analysis; format: functional
Procedure, shortened: (§3)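 Primary human dermal fibroblasts (young or adult nondiabetic, adult diabetic donor) were treated for 6 h against a 0.1% DMSO solvent control. RNA from 320 000 cells per sample was measured by Fluidigm Biomark high-throughput qPCR. Values are fold change relative to solvent control, from four independent experiments, with SD. One-way ANOVA with Bonferroni post-test was applied.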

Fibroblast [17] = assay: Effect on chemokines related gene expression in diabetic adult human primary fibroblasts assessed as WDR26 mRNA levels at 1.96 uM after 6 hrs by qPCR analysis; format: functional
Fibroblast [18] = assay: Effect on growth factor related gene expression in non-diabetic young human primary fibroblasts assessed as VEGFA mRNA levels at 9.81 uM after 6 hrs by qPCR analysis; format: functional; procedure, shortened: as §3
Fibroblast [19] = assay: Effect on growth factor related gene expression in non-diabetic adult human primary fibroblasts assessed as VEGFA mRNA levels at 9.81 uM after 6 hrs by qPCR analysis; format: functional; procedure, shortened: as §3
Fibroblast [20] = assay: Effect on adhesion molecules related gene expression in diabetic adult human primary fibroblasts assessed as VCAM1 mRNA levels at 9.81 uM after 6 hrs by qPCR analysis; format: functional
Procedure, shortened: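 Dermal fibroblasts from nondiabetic adult and diabetic adult donors, exposed for 6 h at 1.96 or 9.81 μM. ICAM-1 and VCAM-1 mRNA measured by standard qRT-PCR, n = 3. Fold change versus 0.1% DMSO control, SD, one-way ANOVA with Bonferroni post-test.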

[21] = Effect on wound healing activity in non-diabetic adult human primary keratinocytes assessed as upregulation of TNFalpha protein levels at 1.96 uM after 24 hrs by bead-based suspension array analysis; format: functional; details: Keratinocyte
[22] = Effect on wound healing activity in non-diabetic adult human primary keratinocytes assessed as upregulation of soluble E-selectin protein levels at 1.96 uM after 24 hrs by bead-based suspension array analysis; format: functional; details: Keratinocyte
[23] = Upregulation of wound healing activity related MCP1 protein levels in non-diabetic adult human primary keratinocytes at 1.96 uM after 24 hrs by bead-based suspension array analysis; format: functional; details: Keratinocyte
Fibroblast [24] = assay: Effect on actin cytoskeleton in human non-diabetic primary fibroblasts assessed as formation of thin elongated cellular body at 10 nM after 2 hrs in presence of p-38 MAPK inhibitor LN 950 by rhodamine phalloidin-staining based fluorescence microscopic analysis; format: functional
Procedure, shortened: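 Subconfluent cells on glass coverslips, collagen type I coated for fibroblasts; keratinocytes starved 2 days before stimulation. Exposure 2 h, then rhodamine-phalloidin staining (1:25 in PBS) and fluorescence microscopy. Controls were DMSO as solvent and PDGF (fibroblasts) or CNF1 (keratinocytes). Where used, p38-MAPK inhibitor LN 950 (100 nM) was added 30 min beforehand.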

[25] = molecular target: Transforming protein RhoA (Homo sapiens) (UniProt P61586); assay: Activation of RhoA in human diabetic primary keratinocytes at 10 nM after 3 hrs by immunoblot method
Procedure, shortened: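 Keratinocytes from a diabetic adult donor; incubation 3 h for RhoA, 20 min for Cdc42 and Rac1. Lysates made in glycerol/Tris pH 7.4/NaCl/NP-40/MgCl2/PMSF buffer, spun at 4 °C. Active GTP-bound form pulled down on glutathione-sepharose with GST-Rhotekin (RhoA) or GST-PAK (Cdc42, Rac1) for 1 h at 4 °C. Total and pulled-down protein read by immunoblot with ECL; n = 3.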

Transforming protein RhoA (Homo sapiens), sequence (P61586 whole entry): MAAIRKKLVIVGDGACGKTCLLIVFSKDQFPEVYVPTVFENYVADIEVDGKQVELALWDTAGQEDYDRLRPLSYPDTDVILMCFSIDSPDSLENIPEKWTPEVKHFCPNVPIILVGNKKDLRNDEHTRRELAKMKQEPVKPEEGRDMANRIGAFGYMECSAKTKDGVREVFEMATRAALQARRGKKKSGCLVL

C=C(C)[C@@H]1CC[C@]2(CO)CC[C@]3(C)[C@H](CC[C@@H]4[C@@]5(C)CC[C@H](O)C(C)(C)[C@@H]5CC[C@]43C)[C@@H]12 [BETULIN]
fold change (FC) (Keratinocyte [1]): 1.5
fold change (FC) (Keratinocyte [2]): 1.3
fold change (FC) (Keratinocyte [3]): 1
fold change (FC) (Keratinocyte [4]): 1
fold change (FC) (Keratinocyte [5]): 3.8
fold change (FC) (Keratinocyte [6]): 1
fold change (FC) (Keratinocyte [7]): 1
fold change (FC) (Keratinocyte [8]): 1.7
fold change (FC) (Keratinocyte [9]): 0.9
fold change (FC) (Keratinocyte [10]): 69.9
fold change (FC) (Keratinocyte [11]): 26
fold change (FC) (Keratinocyte [12]): 2.5
fold change (FC) (Fibroblast [13]): 702
fold change (FC) (Fibroblast [14]): 2.1
fold change (FC) (Fibroblast [15]): 4.1
fold change (FC) (Fibroblast [16]): 14.9
fold change (FC) (Fibroblast [17]): 1.2
fold change (FC) (Fibroblast [18]): 2
fold change (FC) (Fibroblast [19]): 2
fold change (FC) (Fibroblast [20]): 1.3
Activity [21]: Active
Activity [22]: Active
Activity [23]: Active
Activity (Fibroblast [24]): Active
Activity [25]: Active
